Assay results taken from ChEMBL document CHEMBL3217604, “4-Alkyloxyimino-cytosine nucleotides: tethering approaches to molecular probes for the P2Y6 receptor” (Medchemcomm, 2013).
The source made the active and inactive calls. No cut-off for these calls is given here.

Assays:
[1] = molecular target: T1, P2Y purinoceptor 2 (Homo sapiens, UniProt P41231); assay: Agonist activity at human recombinant P2Y2 receptor expressed in human 1321N1 cells using [3H]inositol as substrate assessed as [3H]inositol phosphate formation at 10 uM after 30 mins by liquid scintillation counting analysis; assay type: functional, cell-based
T1 sequence (P41231 whole entry): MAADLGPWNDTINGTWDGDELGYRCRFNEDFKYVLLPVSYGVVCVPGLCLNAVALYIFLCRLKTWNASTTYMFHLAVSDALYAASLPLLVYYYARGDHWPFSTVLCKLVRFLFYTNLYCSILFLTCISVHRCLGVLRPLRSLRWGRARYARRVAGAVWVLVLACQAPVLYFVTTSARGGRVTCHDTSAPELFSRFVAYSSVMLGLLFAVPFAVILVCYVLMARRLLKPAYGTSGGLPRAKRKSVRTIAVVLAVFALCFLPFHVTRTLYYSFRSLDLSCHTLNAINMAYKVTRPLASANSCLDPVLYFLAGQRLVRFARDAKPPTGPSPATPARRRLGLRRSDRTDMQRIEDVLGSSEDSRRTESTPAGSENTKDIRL
How it was run: (§1)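 PLC activation measured in 1321N1 human astrocytoma cells stably expressing recombinant hP2Y2, hP2Y4 or hP2Y6 receptor; potency given as EC50 or % activation.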

[2] = molecular target: T2, P2Y purinoceptor 6 (Homo sapiens, UniProt Q15077); assay: Agonist activity at human recombinant P2Y6 receptor expressed in human 1321N1 cells using [3H]inositol as substrate assessed as [3H]inositol phosphate formation after 30 mins by liquid scintillation counting analysis; assay type: functional, cell-based; how it was run: as §1
T2 sequence (Q15077 whole entry): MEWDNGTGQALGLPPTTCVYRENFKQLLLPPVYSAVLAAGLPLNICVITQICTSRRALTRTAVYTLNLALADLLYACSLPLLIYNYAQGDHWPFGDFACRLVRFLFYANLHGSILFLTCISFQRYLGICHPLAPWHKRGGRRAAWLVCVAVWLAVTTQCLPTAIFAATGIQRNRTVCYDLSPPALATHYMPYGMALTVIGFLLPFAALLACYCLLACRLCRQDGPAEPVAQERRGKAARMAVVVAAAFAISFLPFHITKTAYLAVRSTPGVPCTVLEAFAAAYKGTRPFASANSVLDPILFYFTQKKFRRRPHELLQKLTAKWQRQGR

[3] = molecular target: T3, P2Y purinoceptor 4 (Homo sapiens, UniProt P51582); assay: Agonist activity at human recombinant P2Y4 receptor expressed in human 1321N1 cells using [3H]inositol as substrate assessed as [3H]inositol phosphate formation at 10 uM after 30 mins by liquid scintillation counting analysis; assay type: functional, cell-based; how it was run: as §1
T3 sequence (P51582 whole entry): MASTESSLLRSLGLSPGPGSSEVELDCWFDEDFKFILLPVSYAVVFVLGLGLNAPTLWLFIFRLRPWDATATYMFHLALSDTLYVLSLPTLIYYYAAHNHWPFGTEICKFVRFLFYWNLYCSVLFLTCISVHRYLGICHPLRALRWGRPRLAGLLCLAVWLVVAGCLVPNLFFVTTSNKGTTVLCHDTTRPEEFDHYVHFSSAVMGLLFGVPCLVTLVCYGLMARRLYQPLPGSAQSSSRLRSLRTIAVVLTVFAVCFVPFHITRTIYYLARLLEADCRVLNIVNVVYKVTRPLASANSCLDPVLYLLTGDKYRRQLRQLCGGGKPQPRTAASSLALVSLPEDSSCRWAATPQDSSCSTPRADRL

[4] = molecular target: T2, P2Y purinoceptor 6; assay: Binding affinity to human recombinant P2Y6 receptor expressed in human 1321N1 cells at 100 nM to 1 uM by flow cytometry in presence of UDP; assay type: cell-based
How it was run: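 1321N1 cells with or without P2Y6R labeled with 100 nM to 1 μM Cy5 conjugate; blockade tested with 100 μM UDP; read by flow cytometry.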

[5] = molecular target: T1, P2Y purinoceptor 2; assay: Agonist activity at human recombinant P2Y2 receptor expressed in human 1321N1 cells using [3H]inositol as substrate assessed as [3H]inositol phosphate formation after 30 mins by liquid scintillation counting analysis; assay type: functional, cell-based; how it was run: as §1
[6] = molecular target: T3, P2Y purinoceptor 4; assay: Agonist activity at human recombinant P2Y4 receptor expressed in human 1321N1 cells using [3H]inositol as substrate assessed as [3H]inositol phosphate formation after 30 mins by liquid scintillation counting analysis; assay type: functional, cell-based; how it was run: as §1
[7] = species on record: Homo sapiens; assay: Selectivity ratio of EC50 for human recombinant P2Y2 receptor to EC50 for human recombinant P2Y6 receptor
[8] = molecular target: T2, P2Y purinoceptor 6; assay: Agonist activity at human recombinant P2Y6 receptor expressed in human 1321N1 cells assessed as compound internalization at 1 uM after 60 mins by confocal microscopy in presence of sucrose; assay type: cell-based
How it was run: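 P2Y6R-expressing 1321N1 cells incubated with 1 μM fluorescent agonist for 60 min at 37 °C in medium containing 0.4 M sucrose; labeling imaged by confocal microscopy.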

[9] = molecular target: T2, P2Y purinoceptor 6; assay: Binding affinity to human recombinant P2Y6 receptor expressed in human 1321N1 cells at 10 nM to 10 uM after 60 mins by flow cytometry relative to control; assay type: cell-based
How it was run: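 Flow cytometry of 1321N1-P2Y6R and control 1321N1 cells after 60 min with 10 nM to 10 μM fluorescent ligand.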

[10] = molecular target: T2, P2Y purinoceptor 6; assay: Binding affinity to human recombinant P2Y6 receptor expressed in human 1321N1 cells at 500 nM after 3 hrs by flow cytometry in presence of UDP relative to control; assay type: cell-based
How it was run: (§2)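 Saturation labeling by flow cytometry, 10 nM to 1.5 μM fluorescent ligand, 3 h at 37 °C on 1321N1-P2Y6R cells; nonspecific binding with 100 μM UDP; autofluorescence from ligand-free cells; values as MESF.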

[11] = molecular target: T2, P2Y purinoceptor 6; assay: Binding affinity to human recombinant P2Y6 receptor expressed in human 1321N1 cells at 400 nM after 60 mins by flow cytometry at 400 nM after 60 mins by flow cytometry; assay type: cell-based
How it was run: (§3)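 1321N1-P2Y6R cells incubated with 400 nM fluorescent ligand at 37 °C for 60 min; nonspecific binding with 100 μM UDP; surface fraction in 0.4 M sucrose medium; internalized fraction as acid-insensitive fluorescence after 3 × 5 min acid wash (pH 3.5); fluorescence converted to MESF, nonspecific subtracted.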

[12] = molecular target: T2, P2Y purinoceptor 6; assay: Binding affinity to human recombinant P2Y6 receptor expressed in human 1321N1 cells assessed as compound internalization measured as the acid-insensitive fraction following acid wash at 400 nM after 60 mins by flow cytometry; assay type: cell-based; how it was run: as §3
[13] = molecular target: P2Y purinoceptor 1 (Homo sapiens) (UniProt P47900); assay: Binding affinity to P2Y1 receptor (unknown origin) expressed in human 1321N1 cells at 400 nM after 60 mins by flow cytometry; assay type: cell-based
Chain of P2Y purinoceptor 1 (Homo sapiens) (P47900 whole entry): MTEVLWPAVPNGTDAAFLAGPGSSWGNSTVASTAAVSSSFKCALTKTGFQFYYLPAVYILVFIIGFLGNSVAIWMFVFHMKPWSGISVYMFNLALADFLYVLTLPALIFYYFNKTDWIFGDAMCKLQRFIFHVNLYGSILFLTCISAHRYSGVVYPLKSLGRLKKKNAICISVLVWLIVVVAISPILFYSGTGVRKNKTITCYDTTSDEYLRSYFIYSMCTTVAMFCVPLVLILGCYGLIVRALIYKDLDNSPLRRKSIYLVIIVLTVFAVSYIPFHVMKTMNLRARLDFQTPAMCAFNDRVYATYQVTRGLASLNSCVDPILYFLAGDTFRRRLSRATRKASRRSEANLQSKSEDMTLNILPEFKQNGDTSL

[14] = molecular target: T2, P2Y purinoceptor 6; assay: Binding affinity to human recombinant P2Y6 receptor expressed in human 1321N1 cells after 2 mins by flow cytometry in presence of MRS2578; assay type: cell-based
How it was run: (§4)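 1321N1-P2Y6R cells preincubated 30 min with known ligand (UDP 10 μM, MRS2957 0.5 μM, MRS2578 1 μM), then briefly exposed (2 min) to fluorescent agonist; labeling quantified by flow cytometry.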

[15] = molecular target: T2, P2Y purinoceptor 6; assay: Agonist activity at human recombinant P2Y6 receptor expressed in human 1321N1 cells assessed as compound internalization at 2 uM after 60 mins by confocal microscopy; assay type: cell-based
How it was run: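 Confocal microscopy of P2Y6R-expressing 1321N1 cells after 60 min at 37 °C with 2 μM fluorescent agonist; cells without ligand served as control.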

[16] = molecular target: T2, P2Y purinoceptor 6; assay: Binding affinity to human recombinant P2Y6 receptor expressed in human 1321N1 cells at 500 nM after 60 mins by fluorescence microscopy in presence of MRS2957; assay type: cell-based
How it was run: (§5)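 P2Y6R-expressing 1321N1 cells preincubated 30 min at 37 °C with 500 nM MRS2957 or MRS2578, then exposed to 500 nM fluorescent agonist for 60 min at 37 °C; imaged by fluorescence microscopy (excitation 495 nm, emission 519 nm).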

[17] = molecular target: T4, P2Y purinoceptor 14 (Homo sapiens) (UniProt Q15391); assay: Agonist activity at human P2Y14 receptor expressed in rat C6 cells assessed as inhibition of forskolin-stimulated adenylate cyclase up to 10 uM; assay type: functional, cell-based
T4 sequence (whole entry): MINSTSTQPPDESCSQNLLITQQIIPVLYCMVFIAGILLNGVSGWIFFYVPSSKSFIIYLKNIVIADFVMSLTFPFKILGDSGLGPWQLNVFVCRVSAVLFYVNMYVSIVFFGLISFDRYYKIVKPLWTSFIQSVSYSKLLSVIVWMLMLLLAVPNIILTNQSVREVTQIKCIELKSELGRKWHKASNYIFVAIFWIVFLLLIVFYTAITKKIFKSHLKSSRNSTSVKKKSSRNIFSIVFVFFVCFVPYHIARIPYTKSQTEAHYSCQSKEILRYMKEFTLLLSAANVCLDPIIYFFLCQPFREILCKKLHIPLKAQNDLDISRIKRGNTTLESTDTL

[18] = molecular target: T2, P2Y purinoceptor 6; assay: Binding affinity to human recombinant P2Y6 receptor expressed in human 1321N1 cells at 500 nM after 60 mins by fluorescence microscopy in presence of MRS2578; assay type: cell-based; how it was run: as §5
[19] = molecular target: T2, P2Y purinoceptor 6; assay: Binding affinity to human recombinant P2Y6 receptor expressed in human 1321N1 cells assessed as surface bound fraction at 400 nM after 60 mins by flow cytometry in sucrose containing media; assay type: cell-based; how it was run: as §3
[20] = molecular target: T2, P2Y purinoceptor 6; assay: Binding affinity to human recombinant P2Y6 receptor expressed in human 1321N1 cells at 10 nM to 1.5 uM after 3 hrs by flow cytometry relative to control; assay type: cell-based; how it was run: as §2
[21] = molecular target: T2, P2Y purinoceptor 6; assay: Binding affinity to human recombinant P2Y6 receptor expressed in human 1321N1 cells after 2 mins by flow cytometry in presence of MRS2957; assay type: cell-based; how it was run: as §4
[22] = molecular target: T2, P2Y purinoceptor 6; assay: Binding affinity to human recombinant P2Y6 receptor expressed in human 1321N1 cells at 400 nM after 3 hrs by flow cytometry; assay type: cell-based
How it was run: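 FCM histogram of 1321N1-P2Y6R cells after 3 h incubation with 400 nM fluorescent ligand; total, nonspecific and autofluorescence measured; three independent experiments.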

[23] = molecular target: T2, P2Y purinoceptor 6; assay: Binding affinity to human recombinant P2Y6 receptor expressed in human 1321N1 cells assessed as association rate constant at 400 nM by flow cytometry; assay type: cell-based
How it was run: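 Flow cytometric kinetics of 400 nM fluorescent ligand binding to 1321N1-P2Y6R cells at 37 °C; nonspecific binding defined with 100 μM UDP; association rate constant k1 derived from time course.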

[24] = molecular target: T2, P2Y purinoceptor 6; assay: Binding affinity to human recombinant P2Y6 receptor expressed in human 1321N1 cells after 2 mins by flow cytometry in presence of UDP; assay type: cell-based; how it was run: as §4
[25] = species on record: Homo sapiens; assay: Selectivity ratio of EC50 for human recombinant P2Y4 receptor to EC50 for human recombinant P2Y6 receptor
[26] = molecular target: T2, P2Y purinoceptor 6; assay: Binding affinity to human recombinant P2Y6 receptor expressed in human 1321N1 cells at 400 nM after 60 mins by flow cytometry; assay type: cell-based

Structure (SMILES) | EC50 [2] | Activity [3] | EC50 [5] | EC50 [6] | further results
C#CCCOP(=O)(O)OP(=O)(O)OP(=O)(O)OC[C@H]1O[C@@H](n2cc/c(=N/OCc3ccccc3)[nH]c2=O)[C@H](O)[C@@H]1O | 1750 nM | < 50% | – | – | Activity [1]: < 50%
CN1/C(=C/C=C/C=C/C2=[N+](CCCCCCC(=O)NCCCCCCn3cc(CCC#Cc4cccc(CO/N=c5/ccn([C@@H]6O[C@H](COP(=O)(O)OP(=O)(O)O)[C@@H](O)[C@H]6O)c(=O)[nH]5)c4)nn3)c3ccccc3C2(C)C)C(C)(C)c2ccccc21 | – | – | – | – | Activity [4]: inactive
CC(=O)NCCn1cc(CCOP(=O)(O)OP(=O)(O)OP(=O)(O)OC[C@H]2O[C@@H](n3cc/c(=N/OCc4ccccc4)[nH]c3=O)[C@H](O)[C@@H]2O)nn1 | 879 nM | – | 3800 nM | 3300 nM | –
CO/N=c1/ccn([C@@H]2O[C@H](COP(=O)(O)OP(=O)(O)OP(=O)(O)Oc3ccc4ccccc4c3)[C@@H](O)[C@H]2O)c(=O)[nH]1 | 731 nM | < 50% | 2900 nM | – | –
N=c1ccc2c(-c3ccc(C(=O)NCCCCCCn4cc(CCC#Cc5cccc(CO/N=c6/ccn([C@@H]7O[C@H](COP(=O)(O)OP(=O)(O)O)[C@@H](O)[C@H]7O)c(=O)[nH]6)c5)nn4)cc3C(=O)O)c3ccc(N)c(S(=O)(=O)O)c3oc-2c1S(=O)(=O)O | 9 nM | < 50% | 2500 nM | – | Ratio EC50 [7]: 280; Activity [8]: inactive; Activity [9]: Active; Ratio [10]: 4; Activity [11]: 23%; Activity [12]: 77%; Activity [13]: inactive; Activity [14]: inactive; Activity [15]: Active; Activity [16]: inactive; inhibition [17]: inactive; Activity [18]: inactive; Activity [19]: 17%; Activity [20]: Active; Activity [21]: inactive; Activity [22]: Active; K [23]: 0.019 min⁻¹; Activity [24]: inactive; Ratio EC50 [25]: > 1100
O=c1[nH]/c(=N\OCc2cccc(Br)c2)ccn1[C@@H]1O[C@H](COP(=O)(O)OP(=O)(O)O)[C@@H](O)[C@H]1O | 39 nM | – | 6200 nM | > 10000 nM | Ratio EC50 [7]: 160; Ratio EC50 [25]: > 260
O=c1ccn([C@@H]2O[C@H](COP(=O)(O)OP(=O)(O)OP(=O)(O)OC[C@H]3O[C@@H](n4cc/c(=N/OCc5ccccc5)[nH]c4=O)[C@H](O)[C@@H]3O)[C@@H](O)[C@H]2O)c(=O)[nH]1 | 126 nM | – | 1700 nM | 636 nM | –
O=c1[nH]/c(=N\OCc2ccc(Br)cc2)ccn1[C@@H]1O[C@H](COP(=O)(O)OP(=O)(O)O)[C@@H](O)[C@H]1O | 32 nM | – | 5200 nM | 7440 nM | –
N=c1ccc2c(-c3ccc(C(=O)NCCCCCCn4cc(CCC#Cc5cccc(CO/N=c6/ccn([C@@H]7O[C@H](COP(=O)(O)O)[C@@H](O)[C@H]7O)c(=O)[nH]6)c5)nn4)cc3C(=O)O)c3ccc(N)c(S(=O)(=O)O)c3oc-2c1S(=O)(=O)O | – | – | – | – | Activity [26]: inactive
C#CCCCOP(=O)(O)OP(=O)(O)OP(=O)(O)OC[C@H]1O[C@@H](n2cc/c(=N/OCc3ccccc3)[nH]c2=O)[C@H](O)[C@@H]1O | > 10000 nM | < 50% | – | – | –
O=c1[nH]/c(=N\OCc2cccc(I)c2)ccn1[C@@H]1O[C@H](COP(=O)(O)OP(=O)(O)O)[C@@H](O)[C@H]1O | 19 nM | – | 2500 nM | 352 nM | –
O=c1[nH]/c(=N\OCc2ccc(I)cc2)ccn1[C@@H]1O[C@H](COP(=O)(O)OP(=O)(O)O)[C@@H](O)[C@H]1O | 148 nM | < 50% | – | – | –
O=c1[nH]/c(=N\OCc2ccccc2)ccn1[C@@H]1O[C@H](COP(=O)(O)OP(=O)(O)O)[C@@H](O)[C@H]1O | – | – | – | – | EC50 ([2]; 1321-n1): 26 nM
C#CCCC#Cc1cccc(CO/N=c2/ccn([C@@H]3O[C@H](COP(=O)(O)OP(=O)(O)O)[C@@H](O)[C@H]3O)c(=O)[nH]2)c1 | 100 nM | – | 3900 nM | 952 nM | –
O=c1[nH]/c(=N\OCc2ccc([N+](=O)[O-])cc2)ccn1[C@@H]1O[C@H](COP(=O)(O)OP(=O)(O)O)[C@@H](O)[C@H]1O | 41 nM | – | 3300 nM | 2200 nM | –
